Source: PubChem BioAssay
Records with an inconclusive call do not appear. Calls of active or inactive are those of the source.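 How the source made its calls, unless noted: active means cell viability at or below a set limit in both duplicate runs, the limit being the all-compound median minus 4 SD (cut at about 23% in these data, passing the limit was not always enough); inconclusive means no clear call, values can overlap the other calls; inactive means the rest.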

What was measured:
[1] = OD615 S. cerevisiae growth inhibition, permissive medium, pilot counter-assay, permissive growth control for S. cerevisiae lifespan shortening project (AID 705;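 active means growth inhibition above 25% in both replicates, a cutoff set 3 SD above the mean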); conditions: OD615, 24 h, at 10 µM, stronger effect = higher value
How it was run: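 System: Engineered DeaD yeast | Buffer or medium: SC raffinose/galactose permissive medium | Incubation: Cells pre-grown 4 h, then 24 h compound exposure, 30 °C humidified | Measured by: Absorbance (optical density) at 615 nm | Read-out: Reduction in yeast growth (OD615)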

[2] = viability gain of MRP-1-high H69AR cells under doxorubicin, pilot screen, MRP-1 activator project, CellTiter-Glo, duplicate (AID 807;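 active means viability increase at or above a cutoff of the median across tested compounds plus 3 SD, cut at about 8.5% in these data, passing the limit was not always enough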;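 further: compound pretreatment 18-22 h then 72 h combined with doxorubicin; 0% = doxorubicin alone and 100% = vehicle without doxorubicin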); conditions: H69AR viability with doxorubicin, CellTiter-Glo luminescence; at 10 µM; stronger effect = higher value
[3] = growth suppression of beta-catenin knockout HCT116, pilot screen, human colon tumor cells (AID 823); conditions: CellTiter-Glo, 60 h, at 10 µM, stronger effect = lower value;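 further: 0% = wells killed by 20 µM Hyamine and 100% = untreated DMSO cell wells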
[4] = growth suppression of PTEN-deleted HCT116, pilot screen, cell-based, HCT116 clonal line, CellTiter-Glo (AID 824;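 active means viability at or below 27.92% in each of two runs, the all-compound median minus 4 SD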;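 further: 0% = 20 µM Hyamine control and 100% = vehicle cell control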); conditions: 60 h, at 10 µM, stronger effect = lower value
[5] = inhibitors of the yeast RAM network, pilot screen, dse1pr::URA3 reporter, 5-FOA selection (AID 869;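 active means inhibition over a set limit, the all-compound mean plus 3 SD, in both replicate runs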;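 further: 0% = DMSO wells with no growth and 100% = 10 µM 1-NA-PP1 with full growth; RAM network block rescues cells from 5-FOA so hits raise OD615 growth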); conditions: S. cerevisiae dse1pr::URA3 5-FOA growth, OD615, 2 d; at 10 µM; stronger effect = higher value; strain carries analog-sensitive mutant Cbk1 kinase
[6] = RAM signaling pathway blockade in yeast – S. cerevisiae, Pdr1DBD-CYC8 efflux-inhibited sensitized strain, primary screen (AID 1298;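 active means RAM network inhibition above 8.4% in each of two replicates, 3 SD over the compound average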;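 further: 0% = DMSO untreated cells without growth and 100% = 10 µM 1-NA-PP1 full growth; higher means more yeast growth rescued from 5-FOA killing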); conditions: S. cerevisiae cbk1-as DSE1-URA3 strain, 5-FOA growth OD615, 2 d; at 50 µM; stronger effect = higher value
[7] = Restrictive medium S. cerevisiae growth inhibition, OD615, pilot screen of yeast lifespan reduction project, restrictive growth control (AID 706;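 active means growth inhibition above a set limit, 3 SD over mean compound inhibition, in both replicates, cut at about 43% in these data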;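 further: modified DeaD lifespan yeast strain shifted to restrictive glucose medium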); conditions: OD615, 48 h, at 10 µM, stronger effect = higher value
How it was run: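 Material: modified S. cerevisiae; Medium: glucose-based CSMM-D restrictive medium; Compound dosing: one concentration, 10 µM final, 0.25% DMSO; Incubation: 48 h compound exposure at 30 °C; Measured by: OD615.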

O=C(Nc1nc2c(s1)CCCC2)c1ccc2ncsc2c1
inactive: growth inhibition [1] 14.5% | viability increase [2] -2.76% | viability [3] 68.4% | viability [4] 76.7% | inhibition [5] -0.135% | RAM network inhibition [6] 0.27%

c1ccc(Cc2nnc3sc(-c4ccco4)nn23)cc1
inactive: viability increase [2] -5.05% | viability [3] 108% | viability [4] 94.7% | inhibition [5] 1.98% | RAM network inhibition [6] 5.97%
active: growth inhibition [7] 68.7%

CCCc1nc2sc3c(SCC(=O)NCc4ccco4)ncnc3c2c2c1CCC2
inactive: growth inhibition [1] -1.16% | viability increase [2] -6.5% | viability [3] 47.4% | inhibition [5] 2.37% | RAM network inhibition [6] 4.21%

CC(=O)NC1(NC(C)=O)CCN(C)C(c2ccccc2)C1C (configuration not stated)
inactive: growth inhibition [7] -6.19% | viability increase [2] -2% | viability [3] 98.2% | viability [4] 100% | inhibition [5] 1.46% | RAM network inhibition [6] 1.13%

Fc1ccc(-c2nnc3ccc(N4CCc5ccccc5C4)nn23)cc1
active: viability [3] 2.21% | viability [4] 1.42%
inactive: growth inhibition [1] 14.2% | viability increase [2] -7.99% | inhibition [5] 2.02% | RAM network inhibition [6] 3.14%

CCc1ccc(Cn2nnc(C(=O)NCc3ccccc3OC)c2N)cc1
inactive: growth inhibition [7] 5.92% | viability increase [2] -2.2% | viability [3] 95% | viability [4] 92% | inhibition [5] 1.81% | RAM network inhibition [6] 4.95%

Cc1cc(/C=N/n2cnnc2)c(C)n1-c1ccc(OCc2ccccc2F)cc1
inactive: growth inhibition [1] -0.03% | viability increase [2] -6.9% | inhibition [5] 1.2% | RAM network inhibition [6] 11.1%
active: viability [3] 8.8% | viability [4] 13.7%

COc1cc(C2CC(=O)N3CN(Cc4ccco4)CSC3=C2C#N)ccc1OCc1ccccc1 (configuration not stated)
inactive: growth inhibition [1] 7.01% | viability increase [2] -5.42% | viability [3] 77.8% | viability [4] 83.5% | inhibition [5] 1.65% | RAM network inhibition [6] 2.55%

O=C(CSc1ccc2nnc(-c3ccc(Cl)cc3)n2n1)N1CCCC1
inactive: growth inhibition [1] -1.01% | viability increase [2] -3.12% | viability [3] 86.3% | viability [4] 93.1% | inhibition [5] 1.32% | RAM network inhibition [6] 4.24%

CCN(CC)C1CC(=O)N(c2cccc(C)c2)C1=O (configuration not stated)
inactive: growth inhibition [1] 20% | viability increase [2] -1.11% | viability [3] 105% | viability [4] 101% | inhibition [5] 2.06% | RAM network inhibition [6] -0.69%

c1cncc(-c2nnc(SCc3cccc4ccccc34)o2)c1
inactive: growth inhibition [1] -6.93% | viability increase [2] -0.01% | viability [3] 103% | viability [4] 91% | inhibition [5] 1.16% | RAM network inhibition [6] 0.49%

S=C(Nc1ccccn1)c1ccccn1
active: viability [3] 2.08% | viability [4] 0.72%
inactive: growth inhibition [1] 7.06% | viability increase [2] -8.21% | inhibition [5] 1.43% | RAM network inhibition [6] 3.64%

Cc1ccc(/C=c2/sc3nnc(-c4ccccc4Cl)n3c2=O)o1
inactive: growth inhibition [1] -7.07% | viability increase [2] -5% | viability [3] 90.9% | viability [4] 93% | inhibition [5] 0.785% | RAM network inhibition [6] 3.46%

Cc1ccc(S(=O)(=O)Nc2nc(C)cc(NCCN)n2)cc1
inactive: growth inhibition [7] -2.19% | viability increase [2] -0.98% | viability [3] 94.3% | viability [4] 88.5% | inhibition [5] 0.48% | RAM network inhibition [6] 2.5%

Cc1csc(NC(=O)CSc2nnc(Cc3cccn3C)n2CCc2ccccc2)n1
inactive: growth inhibition [1] 11% | viability increase [2] -3.58% | viability [3] 87.1% | viability [4] 82.6% | inhibition [5] 0.505% | RAM network inhibition [6] 9.43%

CCC(C)N1CC23C=CC(O2)C(C(=O)OC)C3C1=O (configuration not stated)
inactive: growth inhibition [1] 0.035% | viability increase [2] 1.12% | viability [3] 109% | viability [4] 106% | inhibition [5] 0.115% | RAM network inhibition [6] 1.34%

CCC1(C)Cc2nc3sc(C(=O)O)c(N)c3cc2CO1 (configuration not stated)
inactive: growth inhibition [1] -4.39% | viability increase [2] -3.61% | viability [3] 94.2% | inhibition [5] 1.71% | RAM network inhibition [6] 6.29%

COc1ccc(S(=O)(=O)N2CCN(c3ccc4nnc(-c5ccc(F)cc5)n4n3)CC2)cc1
inactive: growth inhibition [1] 16.1% | viability increase [2] -6.07% | viability [3] 46.4% | viability [4] 38.6% | inhibition [5] 1.78% | RAM network inhibition [6] 1.48%

CC(=O)C1=C(C)Nc2cc(C(F)(F)F)ccc2S1
inactive: growth inhibition [7] 27.2% | viability increase [2] -1.14% | viability [3] 93.6% | viability [4] 85.7% | inhibition [5] 1.77% | RAM network inhibition [6] 4.09%

O=C(CSc1nnc(-c2ccccn2)n1Cc1ccco1)c1ccccc1
inactive: growth inhibition [1] 0.135% | viability increase [2] -3.34% | viability [3] 98.1% | viability [4] 95.2% | inhibition [5] 0.485% | RAM network inhibition [6] 7.41%

COC(=O)c1cc(CSc2nc3ccc(C)cc3[nH]2)oc1C
inactive: growth inhibition [7] 4.74% | viability increase [2] -0.15% | viability [3] 46.6% | viability [4] 63.5% | inhibition [5] 0.105% | RAM network inhibition [6] 4.81%

O=C(CSc1nnc(Cn2c(=O)sc3ccccc32)n1CCc1ccccc1)N1CCCC1
inactive: growth inhibition [1] 2.63% | viability increase [2] -3.62% | viability [3] 97.9% | viability [4] 94.9% | inhibition [5] 2.82% | RAM network inhibition [6] 7.13%

COc1ccc(OC)c(C2CC(=O)N3CN(c4ccc(C)c(Cl)c4)CSC3=C2C#N)c1 (configuration not stated)
inactive: growth inhibition [1] -0.805% | viability increase [2] -3.72% | viability [3] 90.6% | viability [4] 94.4% | inhibition [5] 2.44% | RAM network inhibition [6] 7.86%

CCOc1cccc(C(=O)Nc2cc(-c3nn4c(C)nnc4s3)ccc2C)c1
inactive: growth inhibition [1] 9.19% | viability increase [2] -4.79% | viability [3] 100% | viability [4] 93.6% | inhibition [5] 0.07% | RAM network inhibition [6] 2.22%

CCN1CCN(C(=O)CS(=O)Cc2nc(-c3ccc(OC)cc3)oc2C)CC1 (configuration not stated)
inactive: growth inhibition [7] -7.22% | viability increase [2] -0.78% | viability [3] 104% | viability [4] 100% | inhibition [5] 0.945% | RAM network inhibition [6] 1.04%

Oc1c(CN2CCc3ccccc3C2)cc(Cl)c2cccnc12
inactive: growth inhibition [1] 5.68% | viability increase [2] -9.01% | inhibition [5] -1.5% | RAM network inhibition [6] -2.41%
active: viability [3] 1.27% | viability [4] 0.66%

CSc1nc(-c2ccccc2)nc2[nH]ccc(=O)c12
inactive: growth inhibition [7] -18.3% | viability increase [2] -3.93% | viability [3] 76% | viability [4] 80.6% | inhibition [5] 0.065% | RAM network inhibition [6] 1.4%

CCOC(=O)c1ccc(NC(=O)CSc2nc3c(c(=O)n2CC)SC(C)C3)cc1 (configuration not stated)
inactive: growth inhibition [7] -18.3% | viability increase [2] -3.44% | viability [3] 84% | viability [4] 80.8% | inhibition [5] 0.12% | RAM network inhibition [6] 3.13%

COc1ccc(OC)c(C2CC(=O)N3CN(c4cccc(Cl)c4)CSC3=C2C#N)c1 (configuration not stated)
inactive: growth inhibition [1] 1.31% | viability increase [2] -2.23% | viability [3] 100% | viability [4] 95.4% | inhibition [5] 2.46% | RAM network inhibition [6] 8.89%

CCOC(=O)c1c(N)sc2c(OC)c(Br)ccc12
inactive: growth inhibition [1] 21.3% | viability increase [2] 0.76% | viability [3] 99.8% | viability [4] 102% | inhibition [5] -2.46% | RAM network inhibition [6] 5.62%

COc1ccc(OCC(=O)Nc2cc(OC)cc(OC)c2)cc1
inactive: growth inhibition [7] 7.43% | viability increase [2] -3.71% | viability [3] 88.7% | viability [4] 93.9% | inhibition [5] -0.89% | RAM network inhibition [6] -2.47%

O=c1c2ccccc2[nH]c(=S)n1Cc1cccnc1
inactive: growth inhibition [1] 6.04% | viability increase [2] -0.83% | viability [3] 103% | viability [4] 92.5% | inhibition [5] -0.605% | RAM network inhibition [6] 1.73%

Cn1cccc1Cc1nnc(SCC(=O)NC2CCCC2)n1CCc1ccccc1
inactive: growth inhibition [1] -1.71% | viability increase [2] -0.59% | viability [3] 101% | viability [4] 96.8% | inhibition [5] 1.71% | RAM network inhibition [6] 6.53%

Cn1c(CNc2ccccc2O)nc2ccccc21
inactive: growth inhibition [1] -5.35% | viability increase [2] -6.1% | viability [3] 68.8% | viability [4] 64% | inhibition [5] 0.42% | RAM network inhibition [6] -1.31%

COc1ccccc1C(=O)Nc1cc(-c2nn3c(C)nnc3s2)ccc1C
inactive: growth inhibition [1] 12.8% | viability increase [2] -3.73% | viability [3] 114% | viability [4] 97.8% | inhibition [5] 1.22% | RAM network inhibition [6] 4.87%

COc1ccc(Br)cc1C1CC(=O)N2CN(C)CSC2=C1C#N (configuration not stated)
inactive: growth inhibition [1] 4.76% | viability increase [2] -4.75% | viability [3] 81.6% | viability [4] 78.3% | inhibition [5] 0.03% | RAM network inhibition [6] 1.82%

O=C(O)C1CC=CCC1C(=O)NCc1cn2ccccc2n1 (configuration not stated)
inactive: growth inhibition [7] -15.1% | viability increase [2] -2.16% | viability [3] 103% | viability [4] 96.1% | inhibition [5] 2.84% | RAM network inhibition [6] 4.32%

Clc1ccccc1CSc1nnc(-c2ccccn2)n1Cc1ccco1
inactive: growth inhibition [1] -5.1% | viability increase [2] -5.33% | viability [3] 74.8% | viability [4] 79% | inhibition [5] 1.92% | RAM network inhibition [6] 2.52%

COC(=O)Cn1c(=NC(=O)CSC(C)=O)sc2ccccc21
inactive: growth inhibition [1] 4.79% | viability increase [2] -1.9% | viability [3] 98.5% | viability [4] 101% | inhibition [5] 2.89% | RAM network inhibition [6] 5.91%
